A short description of data set [1]: Vosoritide plasma pharmacokinetics, phase II study. It is filed as in vivo, human. The method, boiled down:
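Phase II, daily s.c. doses 2.5–30 µg/kg. Plasma measured by validated ELISA: murine monoclonal anti-drug IgG capture, rabbit polyclonal anti-CNP IgG detection. Full sampling on days 1, 10, 29, 85 and 183, predose and 5–180 min postdose. Non-compartmental analysis used linear-up/log-down trapezoids. Below-LLOQ values before Tmax set to zero; those after Tmax censored.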

A further data set has as its system NPR-B. Put plainly: Vosoritide-neutralizing antibodies. It is filed as cell-based, human. To be noted: phase III, all time points tested. The essentials:
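Run only on confirmed TAb-positive sera. Frozen NIH/3T3 cells cultured overnight (DMEM high glucose + 10% FBS, 37°C, 5% CO2). Cells stimulated with 5 ng/mL drug in diluted serum; cellular cGMP read by ELISA, where signal is inverse to cGMP. Screening cut point: upper 95th percentile of pretreatment sera. Positives confirmed by immunodepletion on drug-conjugated magnetic beads. LOD 227 ng/mL.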

The test system of data set [2] is patients with achondroplasia. It is filed as in vivo, human. The settings on record: phase II, initial 6 months, visit-matched; the single patient with high exposure.
For data set [3], the system named is patients with achondroplasia. Put plainly: Change from baseline in annualized growth velocity. It is filed as in vivo, human. The essentials:
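Phase II: once-daily subcutaneous dosing at 2.5–30 µg/kg. Change in AGV from baseline to day 183 fitted by sigmoid Emax (E0, Emax, EC50, Hill h) against individual mean Cmax or AUC0-t, each averaged per patient over all PK visit days. Phase III (15 µg/kg) exposure–AGV also analysed. Estimates given with 95% CIs.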

The test system of data set [4] is total anti-vosoritide antibody (TAb). Put plainly: Total anti-vosoritide antibodies. To be noted: phase III; p > 0.8 for difference in estimated mean Cmax and AUC0-∞ by TAb status, t-test. It is filed as in vivo, human.
For data set [5], the system named is patients with achondroplasia. The settings on record: phase II, children with achondroplasia, daily dose of 15 µg/kg, up to 42 months; cited from earlier work.
For data set [6], the system named is collagen type X marker (CXM). Put plainly: Serum collagen type X marker. It is filed as in vivo, human. The method, boiled down: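 Serum CXM measured by electrochemiluminescence sandwich assay. Streptavidin plates were blocked, then coated with biotinylated anti-collagen X NC1 SOMAmer capture. Standard was recombinant human collagen X NC1; sera diluted 1:100. Detection used ruthenium-labelled mouse mAb. Values read from a 4PL curve (1/Y² weighting); LOD 914 pg/mL neat serum. Individual mean CXM (day 10–183, phase II) fitted by sigmoid Emax versus individual mean Cmax or AUC0-t.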

A short description of data set [7]: Vosoritide plasma pharmacokinetics, phase III study. It is filed as in vivo, human. The method, boiled down: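 Phase III, 15 µg/kg s.c. once daily. Full plasma sampling at day 1, week 26 and week 52: predose and 5, 15, 30, 45, 60, 90 and 120 min. Sparse sampling at weeks 13 and 39. Parameters from non-compartmental analysis with linear-up/log-down trapezoids. Effects of sex, body weight, age, race and anti-drug antibodies on exposure were evaluated.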

Data set [8] addresses urine cGMP (activity through the target receptor NPR-B). Put plainly: Urine cGMP normalized to creatinine. It is filed as in vivo, human. The essentials: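 Urine collected predose and 1, 2 and 4 h postdose. Phase II: initial 6 months plus months 12, 18 and 24. Phase III: days 1–3 and weeks 6, 26 and 52. cGMP measured (LLOQ 138 pmol/mL neat urine) and normalised to creatinine. Maximum postdose increase is taken over the same-visit predose value; negative if predose is maximal. Fitted against visit-matched Cmax/AUC (non-estimable set to zero): sigmoid Emax (phase II) or Emax with h=1 (phase III).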

For data set [9] the following is noted: endogenous CNP in humans; cited from earlier work.
The mark [10] stands for this setting: phase II, the single patient with high individual mean exposure.

Where two headings read alike, the source gives them in different places.

On to `CC[C@H](C)[C@@H]1NC(=O)[C@H](CCCNC(=N)N)NC(=O)[C@H](CC(=O)O)NC(=O)[C@H](CC(C)C)NC(=O)[C@H](CCCCN)NC(=O)[C@H](CC(C)C)NC(=O)CNC(=O)[C@H](Cc2ccccc2)NC(=O)[C@@H](NC(=O)CNC(=O)[C@H](CCCCN)NC(=O)[C@H](CO)NC(=O)[C@H](CC(C)C)NC(=O)CNC(=O)[C@H](CCCCN)NC(=O)[C@H](CCCCN)NC(=O)[C@H](CC(N)=O)NC(=O)[C@H](C)NC(=O)CNC(=O)[C@H](CCCCN)NC(=O)[C@H](Cc2ccc(O)cc2)NC(=O)[C@H](CCCCN)NC(=O)[C@H](CCCNC(=N)N)NC(=O)[C@H](C)NC(=O)[C@H](CC(N)=O)NC(=O)[C@@H]2CCCN2C(=O)[C@H](Cc2c[nH]cn2)NC(=O)[C@H](CCC(=O)O)NC(=O)[C@H](CCC(N)=O)NC(=O)CNC(=O)[C@@H]2CCCN2)CSSC[C@@H](C(=O)O)NC(=O)CNC(=O)[C@H](CC(C)C)NC(=O)CNC(=O)[C@H](CO)NC(=O)[C@H](CCSC)NC(=O)[C@H](CO)NC(=O)CNC1=O` [vosoritide], for which, in data set [1] (doses from 2.5 to 30 μg/kg), the “increase in vosoritide exposure with dose” value was “greater than proportional”. Further, in data set [1] (human, plasma, sc, 2.5 ug/kg), the Cmax came to 0.549 ng/mL and the time of peak concentration (Tmax) is 5 min. Further, in data set [1] (human, plasma, sc, 7.5 ug/kg), the Cmax came to 1.36 ng/mL and the Tmax is 13.7 min. In data set [1] (human, plasma, sc, 15 ug/kg), the CL/F turned out to be 83.7 mL/min/kg, the Cmax amounted to 4.75 ng/mL, the Tmax is 15.8 min and the Vd/F was 2.56 L/kg. In addition, in data set [1] (human, plasma, sc, 15 ug/kg), the half-life is 24.4 min. The Cmax in [1] (human, plasma, sc, 30 ug/kg) amounted to 16.8 ng/mL. Also, the “Cmax at one visit of one patient” value in [1] (phase II, single patient with high exposure, left out of the figure) turned out to be 839 ng/mL. The “NAb status of TAb-positive patients” value in the data set with NPR-B is “negative”. Further, in data set [2], the “maximum decrease in DBP of one patient” value is −2 mmHg, the “maximum decrease in SBP of one patient” value is −7 mmHg and the “maximum increase in HR of one patient” value was determined as 39 bpm. In addition, the “correlation between plasma exposure and change in AGV” value in [3] (phase II, 24 months of daily dosing, 15 and 30 µg/kg, linear regression, p = 0.34 for Cmax, p = 0.50 for AUC0-60min) is recorded as “no significant correlation”. Further, in data set [3] (setting [10]), the “change in annualized growth velocity from baseline to day 183 of one patient” value came out at 3.56 cm/year. Moreover, the “relationship between exposure and changes in AGV” value in [3] (phase III, 15 µg/kg, baseline to week 52, linear regression, p = 0.52 for Cmax, p = 0.54 for AUC0-60min) is “lack of relationship”. In [3] (sigmoid Emax model vs individual mean AUC0-t, baseline to day 183, phase II, MPE), the “EC50 (AUC0-t producing half maximal effect), change in AGV” value is 20,500 pg-min/mL. The “impact of serum TAb on plasma exposure of vosoritide (Cmax and AUC0-∞)” value in data set [4] is on record as “no apparent impact”. Moreover, the “sustained mean increase in annualized growth velocity (AGV) above baseline” value in [5] is reported as 1.55 cm/year. Besides, the “correlation between plasma exposure and mean CXM concentration” value in data set [6] (phase II, 24 months of daily dosing, 15 and 30 µg/kg, linear regression, p = 0.98 for Cmax, p = 0.99 for AUC0-60min) is listed as “no significant correlation”. The “mean CXM from day 10 to day 183 of one patient” value in data set [6] (setting [10]) was 12,200 pg/mL. Further, the “relationship between exposure and mean CXM concentrations” value in [6] (phase III, 15 µg/kg, week 13 to week 52, linear regression, p = 0.74 for Cmax, p = 0.58 for AUC0-60min) is listed as “lack of relationship”. Besides, in data set [6] (sigmoid Emax model vs individual mean AUC0-t, day 10 to day 183, phase II, MPE), the “EC50 (AUC0-t producing half maximal effect on CXM)” value amounted to 51700 pg·min/mL. Moreover, the “impact of sex on plasma Cmax or AUC0-60min” value in data set [7] is “no apparent impact”. Moreover, the “accumulation with once-daily dosing” value in data set [7] (15 µg/kg s.c. once daily, 52 weeks) is on record as “No evidence of accumulation”. This compound also gave a Vz/F in data set [7] (15 µg/kg s.c. once daily, Week 52, plasma ECLA, NCA, mean) of 2.91 L/kg. Also, the “relationship of plasma AUC0-60min with body weight and age” value in data set [7] (linear regression, p < 0.001) is reported as “positively correlated”. In addition, the “EC50 (AUC0-60min producing half maximal effect on cGMP/Cr)” value in data set [8] (Emax model (h = 1) vs visit-matched AUC0-60min, phase III, 15 µg/kg, MPE) was 479000 pg·min/mL. In [8] (Emax model (h = 1) vs visit-matched Cmax, phase III, 15 µg/kg, MPE (95% CI)), the “Emax, maximum postdose increase in urine cGMP/Cr” value is listed as 18,160 (13,800–22,600) pmol/mg Cr. The “maximum change from pre-dose cGMP/Cr of one patient” value in [8] (phase II, initial 6 months, visit-matched, the single patient with high exposure) came out at 8190 pmol/mg Cr. For the same compound, the “EC50 (AUC0-t producing half maximal effect on cGMP/Cr)” value in [8] (sigmoid Emax model vs visit-matched AUC0-t, initial 6 months of phase II, MPE) was determined as 222000 pg·min/mL.

Take C-type natriuretic peptide [CNP]: the half-life in data set [9] was 2.6 min.

In general, Cmax refers to the maximum level reached in the sampled fluid or tissue. As a reminder, the Tmax is the time from dosing to the highest level. For orientation: CL/F means clearance divided by bioavailability, as obtained after extravascular dosing. The term Vd/F denotes the apparent distribution volume after extravascular dosing. One may read the half-life as the time in which the quantity being followed falls by half.

The values are drawn from article PMC8813707 (Clinical Pharmacokinetics, 2021).
